An excerpt weighted towards active compounds, which were near 2% of everything screened.
ZTA counter = blocks Epstein-Barr virus ZTA, an EBNA-1 counter-screen. P03206. ZTA-DNA binding, fluorescence polarization. inhibition, % at 11 µM. hit rate 0.15% among 320,000. AID 2234; in the data active = inhibition above about 33%
GPR7 antagonist = human neuropeptides B/W receptor 1 antagonism; P48145; GPR7-expressing cells, fluorescence antagonist assay; inhibition, % at 4.4 µM; hit rate 1.1% among 290,000; AID 1861; in the data active = inhibition above about 16%, passing the limit was not always enough;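 note: cells stimulated with the agonist NPW; 0% = agonist with vehicle and 100% = vehicle without agonist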
Target sequence (P48145 whole entry, looked up): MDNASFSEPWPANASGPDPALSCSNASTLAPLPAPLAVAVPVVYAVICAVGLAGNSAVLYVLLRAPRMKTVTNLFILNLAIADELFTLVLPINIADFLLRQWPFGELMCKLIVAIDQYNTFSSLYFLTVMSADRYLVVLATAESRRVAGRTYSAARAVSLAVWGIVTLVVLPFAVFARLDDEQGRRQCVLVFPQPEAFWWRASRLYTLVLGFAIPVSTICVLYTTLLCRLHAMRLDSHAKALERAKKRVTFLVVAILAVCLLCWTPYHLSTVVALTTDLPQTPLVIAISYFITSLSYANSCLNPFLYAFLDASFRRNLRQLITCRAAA
NS3 helicase inh = inhibitors of Hepatitis C virus NS3 helicase; hit rate 0.56% among 290,000; NS3 helicase DNA unwinding, Cy5 molecular beacon fluorescence; inhibition, % at 10.9 µM; AID 1800;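 active = inhibition above the mean of all tested compounds plus 3 SD, set per campaign, cut at about 35% in these data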;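 note: 0% = DMSO wells and 100% = thioflavine S control wells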
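Compound dosing – single dose, 10.9 µM nominal final, DMSO 0.8% final · System – NS3 helicase fragment of HCV · Buffer or medium – MOPS pH 6.5, MgCl2, DTT, Tween20, BSA · Signal – Cy5 beacon fluorescence read at start and 1 h · Also added – annealed dual-labelled DNA beacon duplex, ATP-started · Schedule – 1 h at 25 °C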
DNA FID counter-1 = fluorescent intercalator displacement, NS3 helicase counter-screen; DNA fluorescent intercalator displacement, fluorescence; inhibition, % at 7.9 µM; hit rate 0.17% among 290,000;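 note: 0% = vehicle and 100% = reference compound; higher means more ethidium bromide displaced from hairpin DNA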
EBNA-1 inhibitor = blocks EBNA-1 binding to DNA | EBNA-1 DNA binding, fluorescence polarization | inhibition, % at 14.8 µM | hit rate 0.34% among 300,000 | AID 1950; in the data active = inhibition above about 28%
NS3 helicase cf = confirmation of Hepatitis C virus NS3 helicase inhibitors; shares compounds with NS3 helicase inh; NS3 helicase DNA unwinding, Cy5 molecular beacon fluorescence; inhibition, % at 10.9 µM; hit rate 31% among 1,600;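 active = inhibition above the mean of all tested compounds plus 3 SD, cutoff set per campaign, cut at about 36% in these data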
DNA FID counter-2 = intercalator displacement, NS3 helicase counter-screen. shares compounds with NS3 helicase inh. DNA fluorescent intercalator displacement, fluorescence. inhibition, % at 7.9 µM. hit rate 4% among 1,600;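 note: 0% = vehicle and 100% = reference compound; higher means more displacement of ethidium bromide from the DNA hairpin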
DNA FID DR = DNA intercalator displacement in dose response. shares compounds with NS3 helicase inh. fluorescent intercalator displacement from DNA, fluorescence. IC50, µM. 120 tested, under 10 active. AID 2172; call rule not given here
* hit, by the source's call; i = inactive; nt = no result given. Cut-off read from the data, not from the text of the source, unless noted: active = inhibition above about 37%; inactive = the rest.

SMILES	ZTA counter	GPR7 antagonist	NS3 helicase inh	DNA FID counter-1	EBNA-1 inhibitor	NS3 helicase cf	DNA FID counter-2	others
COc1ccccc1NC(=O)c1ccc2c(c1)N(CC#N)C(=O)C(C)(C)O2	-8	3	9	-33	-11	nt	nt
CN1CCN(C(c2ccc(Cl)cc2)c2cc(Cl)c3cccnc3c2O)CC1 (stereo unspecified)	3	0	46*	-11	10	17	58*
O=C(c1ccc(NS(=O)(=O)c2ccc(F)cc2)cc1)N1CCC1	0	nt	nt	nt	-6	nt	nt
CCc1cc(C(=O)Nc2cc(Cl)ccc2N2CCN(C)CC2)sc1C	-16	nt	nt	nt	-8	nt	nt
Cc1cc(Cl)ccc1Oc1ccc(C(N)=O)cc1[N+](=O)[O-]	-7	-5	-2	2	-12	nt	nt
COc1ccc(NS(=O)(=O)c2cccc(C(=O)NNC(=O)NCCCl)c2)cc1	-18	0	69*	4	-1	-14	-6
Cc1ccc(N=C2NC(=O)/C(=C\c3ccco3)S2)cc1	1	2	40*	-13	8	-4	-3
CCSc1ccc(C(=O)NCC(=O)O)cc1	6	-12	1	-3	18	nt	nt
CCCCOc1ccc(-c2cc(C(F)(F)F)c(C#N)c(SCC(=O)O)n2)cc1	-24	-1	43*	-38	-2	81*	-14	DNA FID DR=i
CCN(CC)C(=O)CSC1=N/C(=C/c2ccco2)C(=O)N1c1ccc(OC)c(Cl)c1	-14	7	38*	-26	1	-9	-28
O=C(c1c(F)cccc1F)N(C1CCCCC1)C1CCCCC1	0	-23	16	-33	11	nt	nt
OCCNc1c2ccccc2nc2c(F)c(F)c(F)c(F)c12	2	4	9	-4	-8	nt	nt
O=[N+]([O-])c1ccc(N2N=C(c3ccco3)CC2c2ccccc2)cc1 (stereo unspecified)	11	5	38*	-19	-15	18	26
Cc1cccc(-n2ncc3c2CCCC3NC(=O)C2CCOCC2)c1C (stereo unspecified)	5	-5	6	-25	-8	nt	nt
CCOC(=O)Nc1ccc([N+](=O)[O-])cc1OC	1	-3	42*	0	-12	-12	0
Cc1cc(O)c2c(C)c(CC(=O)N3CCN(C(=O)C4COc5ccccc5O4)CC3)c(=O)oc2c1 (stereo unspecified)	-3	-8	46*	-35	-3	-5	-30
CCc1cc2cc(C)ccc2nc1SCC(=O)NC1CCCC1	-11	-13	55*	-38	-3	1	-14
CCCCn1c(N)c(N(CC(C)C)C(=O)c2ccc(F)c(S(=O)(=O)N3CCOCC3)c2)c(=O)[nH]c1=O	-8	nt	nt	nt	-2	nt	nt
CCOc1ccc(S(=O)(=O)N(CC)CC(=O)NC2CCS(=O)(=O)C2)cc1 (stereo unspecified)	14	nt	nt	nt	nt	nt	nt
Cc1ccc(NC(=O)NNC(=O)C2CC(c3cccs3)=NO2)cc1 (stereo unspecified)	-3	-8	-5	-9	-3	nt	nt
COc1ccc(/C=C/c2nc3ccccc3c(=O)n2-c2cccc(C(=O)O)c2)cc1	-19	-16	41*	-17	-3	6	-39
COCCn1c(C)cc(C2=NNC(=Nc3ccc(Cl)cc3Cl)SC2)c1C	10	7	37*	-12	14	22	-5
CN(C)c1ccc(C=Nc2ccccc2)cc1	-4	2	8	2	2	nt	nt
COc1ccc(N2C(=O)C3C(C2=O)C(C(=O)c2ccc(Cl)cc2)N2CCCC32)cc1 (stereo unspecified)	3	-5	40*	-13	8	33	-24
Cc1ccc(S(=O)(=O)NCc2ccccc2)cc1C(=O)NCC1CCCO1 (stereo unspecified)	-6	nt	nt	nt	-12	nt	nt
Cc1ccc(S(=O)(=O)N2CCN(c3ncnc4sccc34)CC2)cc1	5	6	-4	-24	11	nt	nt
COc1cccc(CN(C)C(=O)CN2C(=O)NC(c3ccccc3)(c3ccccc3)C2=O)c1	10	nt	nt	nt	nt	nt	nt

Bioassay records (PubChem)
